Publication PMC10652724 (ACS Omega, 2023)

Key:
[1] = nitrofuran metabolite; cited from earlier work
T. evansi Tansui = assay: In vitro trypanocidal activity, bloodstream forms, CellTiter-Glo; format: cell-based, Trypanosoma evansi
T. b. rhodesiense IL1501 = assay: as above; format: cell-based, Trypanosoma brucei rhodesiense
T. congolense IL3000 [2] = conditions: T. congolense IL3000 infected mice, cited from earlier work
T. b. brucei GUTat3.1 = assay: In vitro trypanocidal activity, bloodstream forms, CellTiter-Glo; format: cell-based, Trypanosoma brucei brucei
T. equiperdum IVM-t1 = assay: as above; format: cell-based, Trypanosoma equiperdum
T. congolense IL3000 [3] = assay: as above; format: cell-based, Trypanosoma congolense
[4] = In vitro cytotoxicity, Cell Counting Kit-8; format: cell-based; conditions: bovine, MDBK cells (Madin–Darby bovine kidney)
Outline: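 MDBK cells (1 × 10^4 cells/mL) incubated at 37°C for 72 h with test compound in […] twofold serial dilutions, 100 down to 0.39 μg/mL. Cell Counting Kit-8 added; OD450 read before and after a further 4 h incubation. Done in three replicates. CC50 from nonlinear regression curve fit, reported as mean ± SD.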

T. b. gambiense IL1922 = assay: In vitro trypanocidal activity, bloodstream forms, CellTiter-Glo; format: cell-based, Trypanosoma brucei gambiense

| Compound | metabolite present in edible pig tissues [1] [µg/kg] | Selectivity index (SI) (T. evansi Tansui; CC50 of MDBK/IC50 of Tev Tansui) | IC50 (T. evansi Tansui; Trypanosoma evansi, 72 h, read-out: trypanocidal activity IC50 ± SD) [nM] | Selectivity index (SI) (T. b. rhodesiense IL1501; CC50 of MDBK/IC50 of Tbr IL1501) | IC50 (T. b. rhodesiense IL1501; Trypanosoma brucei, RHODESIENSE, 72 h, read-out: trypanocidal activity IC50 ± SD) [nM] | minimum effective dose (T. congolense IL3000 [2]) [mg/kg] | survival and cure (T. congolense IL3000 [2]; dose ≥30 mg/kg) [%] | Selectivity index (SI) (T. b. brucei GUTat3.1; CC50 of MDBK/IC50 of Tbb GuTat3.1) | IC50 (T. b. brucei GUTat3.1; Trypanosoma brucei, 72 h, read-out: trypanocidal activity IC50 ± SD) [nM] | Selectivity index (SI) (T. equiperdum IVM-t1; CC50 of MDBK/IC50 of Teq IVM-t1) | IC50 (T. equiperdum IVM-t1; Trypanosoma equiperdum, 72 h, read-out: trypanocidal activity IC50 ± SD) [nM] | Selectivity index (SI) (T. congolense IL3000 [3]; CC50 of MDBK/IC50 of Tc IL3000) | IC50 (T. congolense IL3000 [3]; Trypanosoma congolense, 72 h, read-out: trypanocidal activity IC50 ± SD) [nM] | CC50 at 72 h [4] [nM] | Selectivity index (SI) (T. b. gambiense IL1922; CC50 of MDBK/IC50 of Tbg IL1922) | IC50 (T. b. gambiense IL1922; Trypanosoma brucei, GAMBIENSE, 72 h, read-out: trypanocidal activity IC50 ± SD) [nM] |
| --- | --- | --- | --- | --- | --- | --- | --- | --- | --- | --- | --- | --- | --- | --- | --- | --- |
| NN1CC(=O)NC1=O [1-aminihydantoin, 1-aminohydantoin] | 3 to 8 |  |  |  |  |  |  |  |  |  |  |  |  |  |  |  |
| O=C1CN(/N=C/c2ccc([N+](=O)[O-])o2)C(=O)N1 [Nitrofurantoin, nitrofurantoin] |  | 44 | 1670 ± 70 | 43 | 1690 ± 200 | 30 | 100 | 48 | 1510 ± 30 | 50 | 1450 ± 30 | 174 | 420 ± 50 | 73000 ± 36200 | 39 | 1850 ± 230 |
